pIC50: −log10 of the molar value. Calls of active or inactive are those of the source. The calls are words filed in the database; no cut-off is given here.

For assay [1], the target named is T1, Serine/threonine-protein kinase B-raf (Homo sapiens, UniProt P15056). In words: Inhibition of N-terminal 6x-His-tagged BRAF kinase domain (unknown origin) expressed in baculovirus infected Sf9 insect cells co-expressing mouse p50cdc37 using C-terminal His-tagged/N-terminal GST-tagged full length human MEK1 as substrate after 1 hr by ELISA. An outline of the steps: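 His-tagged BRAF kinase domain (residues 442–724, WT or V600E) was preincubated with inhibitor 1 h at room temperature in 50 mM HEPES pH 7.0, 50 mM NaCl. It was then added to GST-MEK1 bound on glutathione plates, with 100 μM ATP final in 50 mM HEPES pH 7.0, 200 mM NaCl, 20 mM MgCl2, for 30 min at 37 °C. Phospho-MEK (S217/S221) was read by chemiluminescent ELISA. Curves run in duplicate/triplicate, min–max normalized, IC50 from log(inhibitor)–response fit.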
(In general: ELISA stands for enzyme-linked immunosorbent assay.)

The test system of assay [2] is Serine/threonine-protein kinase B-raf (Homo sapiens), P15056 [V600E]. Kind of assay: Induction of N-terminal 6x-His-tagged BRAF V600E mutant (unknown origin) dimer formation expressed in baculovirus infected Sf9 insect cells co-expressing mouse p50cdc37 at 20 uM by sedimentation velocity method.
In assay [3] the target is Serine/threonine-protein kinase B-raf (Homo sapiens, UniProt P15056, V600E). Kind of assay: Inhibition of N-terminal 6x-His-tagged BRAF V600E mutant (unknown origin) expressed in baculovirus infected Sf9 insect cells co-expressing mouse p50cdc37 using C-terminal His-tagged/N-terminal GST-tagged full length human MEK1 as substrate after 1 hr by ELISA. The essentials: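 ELISA: GST-MEK1 bound to glutathione-coated plate 1 h, room temperature. Insect-cell His-BRAF V600E (1:1000 dilution) preincubated with inhibitor 1 h, room temperature, then reacted with 100 μM ATP in 50 mM HEPES pH 7.0, 200 mM NaCl, 20 mM MgCl2, 30 min, 37 °C. Anti-pMEK S217/S221, HRP secondary, chemiluminescence. Duplicate or triplicate, min–max normalized, log(inhibitor)-response IC50.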

Assay [4] deals with T1, Serine/threonine-protein kinase B-raf. In words: Induction of N-terminal 6x-His-tagged BRAF (unknown origin) dimer formation expressed in baculovirus infected Sf9 insect cells co-expressing mouse p50cdc37 assessed as melting temperature at 250 uM by differential scanning calorimetric method (reference value: 37.84 degC). (Differential scanning calorimetry records heat flow against a reference as temperature is scanned.)

Assay [5] has the same target. In words: Induction of N-terminal 6x-His-tagged BRAF (unknown origin) dimer formation expressed in baculovirus infected Sf9 insect cells co-expressing mouse p50cdc37 at 15 uM by sedimentation velocity method.
Assay [6] shares this target. Kind of assay: Induction of N-terminal 6x-His-tagged BRAF (unknown origin) dimer formation expressed in baculovirus infected Sf9 insect cells co-expressing mouse p50cdc37 assessed as melting temperature at 125 uM by differential scanning calorimetric method.
For assay [7], the system named is Serine/threonine-protein kinase B-raf (Homo sapiens), P15056 [V600E]. Kind of assay: Induction of N-terminal 6x-His-tagged BRAF V600E mutant (unknown origin) dimer formation expressed in baculovirus infected Sf9 insect cells co-expressing mouse p50cdc37 at 10 uM by sedimentation velocity method.
The target of assay [8] is T1, Serine/threonine-protein kinase B-raf. In words: Induction of N-terminal 6x-His-tagged BRAF (unknown origin) dimer formation expressed in baculovirus infected Sf9 insect cells co-expressing mouse p50cdc37 assessed as melting temperature at 75 uM by differential scanning calorimetric method (reference value: 37.84 degC).
Assay [9] has the same target. In words: Induction of N-terminal 6x-His-tagged BRAF (unknown origin) dimer formation expressed in baculovirus infected Sf9 insect cells co-expressing mouse p50cdc37 at 200 uM measured after trypsin digestion for 30 mins by coomassie blue staining-based SDS-PAGE method.

Serine/threonine-protein kinase B-raf (Homo sapiens, UniProt P15056, V600E), sequence (P15056 2-766 V600E limits assumed): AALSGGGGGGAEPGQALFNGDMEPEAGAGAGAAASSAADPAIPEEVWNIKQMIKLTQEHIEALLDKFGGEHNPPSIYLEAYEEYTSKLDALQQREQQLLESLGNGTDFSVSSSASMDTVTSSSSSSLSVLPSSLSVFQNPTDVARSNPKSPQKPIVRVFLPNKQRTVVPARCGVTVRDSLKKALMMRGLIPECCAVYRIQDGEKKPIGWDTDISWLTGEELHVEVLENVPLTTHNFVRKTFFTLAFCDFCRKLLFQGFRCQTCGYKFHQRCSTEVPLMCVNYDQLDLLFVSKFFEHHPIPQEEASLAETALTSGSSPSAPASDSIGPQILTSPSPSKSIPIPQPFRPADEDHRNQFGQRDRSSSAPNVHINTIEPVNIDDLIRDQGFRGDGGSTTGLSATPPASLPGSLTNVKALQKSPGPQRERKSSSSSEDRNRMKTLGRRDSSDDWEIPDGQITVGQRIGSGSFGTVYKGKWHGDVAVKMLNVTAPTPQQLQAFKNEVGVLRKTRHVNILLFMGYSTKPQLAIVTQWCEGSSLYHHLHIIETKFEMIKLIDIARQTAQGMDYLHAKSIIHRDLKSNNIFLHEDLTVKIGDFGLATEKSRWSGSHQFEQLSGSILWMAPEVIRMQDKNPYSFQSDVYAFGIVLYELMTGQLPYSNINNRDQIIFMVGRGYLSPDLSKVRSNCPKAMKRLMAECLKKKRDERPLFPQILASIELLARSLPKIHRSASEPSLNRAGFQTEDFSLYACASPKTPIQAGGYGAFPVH
Serine/threonine-protein kinase B-raf (Homo sapiens), P15056 [V600E], sequence (P15056 whole entry V600E): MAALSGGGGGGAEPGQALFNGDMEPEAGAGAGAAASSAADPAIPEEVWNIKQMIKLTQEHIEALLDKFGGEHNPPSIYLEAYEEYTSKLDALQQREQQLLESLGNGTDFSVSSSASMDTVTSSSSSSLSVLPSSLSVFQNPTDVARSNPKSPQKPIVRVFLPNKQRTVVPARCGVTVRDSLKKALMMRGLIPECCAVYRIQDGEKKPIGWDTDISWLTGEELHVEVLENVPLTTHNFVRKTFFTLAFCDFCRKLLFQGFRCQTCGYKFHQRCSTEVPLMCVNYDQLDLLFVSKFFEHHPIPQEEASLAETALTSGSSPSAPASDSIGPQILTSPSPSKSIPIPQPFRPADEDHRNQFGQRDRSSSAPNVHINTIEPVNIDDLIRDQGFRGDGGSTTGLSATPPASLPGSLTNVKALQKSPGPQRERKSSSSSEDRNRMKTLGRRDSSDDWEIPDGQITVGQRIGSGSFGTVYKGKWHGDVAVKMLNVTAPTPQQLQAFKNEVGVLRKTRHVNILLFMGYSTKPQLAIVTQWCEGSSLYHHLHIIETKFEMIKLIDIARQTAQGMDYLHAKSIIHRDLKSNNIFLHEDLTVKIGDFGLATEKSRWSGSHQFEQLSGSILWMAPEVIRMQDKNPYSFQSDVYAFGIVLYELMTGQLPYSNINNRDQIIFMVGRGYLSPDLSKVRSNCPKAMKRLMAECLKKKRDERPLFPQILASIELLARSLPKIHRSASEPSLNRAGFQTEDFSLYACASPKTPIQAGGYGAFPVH
T1 sequence (P15056 whole entry, the tested form may be a part): as the sequence (P15056 whole entry V600E) above, with E600V counted along it

The pIC50 is −log10 of the IC50, conventionally taken in molar units. The molecule `COCCOCC(=O)Nc1nc2ccc(Oc3ccc(F)c(NC(=O)Cc4cccc(C(F)(F)F)c4)c3)c(C#N)c2s1` gave a pIC50 in [1] of 8.24.
`N#Cc1c(Oc2ccc(F)c(NC(=O)Cc3cccc(C(F)(F)F)c3)c2)ccc2nc(NC(=O)COCCOCCOCCOCCOCC(=O)Nc3nc4ccc(Oc5ccc(F)c(NC(=O)Cc6cccc(C(F)(F)F)c6)c5)c(C#N)c4s3)sc12`: the outcome in assay [2] was inactive. Moreover, the pIC50 in [1] is 7.04 to 7.07; in [3] it was 7.13.
For the molecule `N#Cc1c(Oc2ccc(F)c(NC(=O)Cc3cccc(C(F)(F)F)c3)c2)ccc2nc(NC(=O)COCCOCCOCC(=O)Nc3nc4ccc(Oc5ccc(F)c(NC(=O)Cc6cccc(C(F)(F)F)c6)c5)c(C#N)c4s3)sc12`, the Tm was in the range of 40.1 to 62.6 °C in assay [4], 38.7 to 59.6 °C in [6] and 38.4 to 58.6 °C in assay [8]. Besides, the result in assay [5], in assay [2], in assay [7] and in assay [9] was inactive. The pIC50 in assay [1] is 6.88 to 7.06; in assay [3] it was 7.13.
Consider `N#Cc1c(Oc2ccc(F)c(NC(=O)Cc3cccc(C(F)(F)F)c3)c2)ccc2nc(NC(=O)C3CC3)sc12`, for which the outcome in assay [5], in [7] and in assay [9] was Active. In addition, the Tm in [6] came out at 68.7 °C. Also, the values for the pIC50 in assay [1] and in [3] were 8.15 to 8.49 and 8.35, respectively.
As to `N#Cc1c(Oc2ccc(F)c(NC(=O)Cc3cccc(C(F)(F)F)c3)c2)ccc2nc(NC(=O)COCCOCCOCCOCCOCCOCCOCC(=O)Nc3nc4ccc(Oc5ccc(F)c(NC(=O)Cc6cccc(C(F)(F)F)c6)c5)c(C#N)c4s3)sc12`, the negative-log IC50 (pIC50) in assay [1] is 6.14; in [3], 6.45.
For `CCCS(=O)(=O)Nc1ccc(F)c(C(=O)c2c[nH]c3ncc(-c4ccc(Cl)cc4)cc23)c1F`, the result in [5] and in assay [9] was inactive.
For `N#Cc1c(Oc2ccc(F)c(NC(=O)Cc3cccc(C(F)(F)F)c3)c2)ccc2nc(NC(=O)COCC(=O)Nc3nc4ccc(Oc5ccc(F)c(NC(=O)Cc6cccc(C(F)(F)F)c6)c5)c(C#N)c4s3)sc12`, the pIC50 was 6.27 in assay [1] and 6.38 in assay [3].
On to `N#Cc1c(Oc2ccc(F)c(NC(=O)Cc3cccc(C(F)(F)F)c3)c2)ccc2nc(NC(=O)COCCOCCOCCOCC(=O)Nc3nc4ccc(Oc5ccc(F)c(NC(=O)Cc6cccc(C(F)(F)F)c6)c5)c(C#N)c4s3)sc12`, for which the pIC50 is 6.21 in assay [1] and 6.77 in assay [3].
Consider `N#Cc1c(Oc2ccc(F)c(NC(=O)Cc3cccc(C(F)(F)F)c3)c2)ccc2nc(NC(=O)COCCOCCOCC(=O)Nc3nccs3)sc12`, for which the Tm in assay [6] is 63.3 °C. Further, the pIC50 in [1] is 7.69. For the same molecule, the outcome in [9] was Active.

The values above are taken from ChEMBL document CHEMBL4229397, “N-(7-Cyano-6-(4-fluoro-3-(2-(3-(trifluoromethyl)phenyl)acetamido)phenoxy)benzo[d]thiazol-2-yl)cyclopropanecarboxamide (TAK632) Promotes Inhibition of BRAF through the Induction of Inhibited Dimers” (J Med Chem, 2018).
